Data set [1] can be described thus: Toxicity in human erythrocytes assessed as reduction of membrane fluidity by fluorescent anisotropy. It is filed as cell-based. Conditions: erythrocyte; call rule not given here. The method, boiled down:
(§1)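 Human erythrocyte ghosts (hypotonic Tris-HCl/EDTA lysis) diluted in PBS pH 7.4, 2 min at 37 °C with compound (0.05-0.75 μM final), then DPH 1 μM final, 15 min dark at room temperature; steady-state anisotropy, excitation 348/emission 426 nm; ratio to no-compound control (Ai/A0). Mean ± SEM, n=8.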

Data set [2] in a line: Toxicity in Wistar rat erythrocytes assessed as induction of hemolysis at 50 uM. The class given is cell-based, Erythrocyte. Conditions: read-out: Activity. The method, boiled down: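 Freshly isolated, washed rat erythrocytes as 2% suspension in 140 mM NaCl, 10 mM Tris-citrate, 1 mM EDTA, pH 7.5, incubated 30 min at 37 °C with compound (20-100 μM range); spun at 1000g, supernatant OD540 read against water-lysed cells as 100%. Mean ± SEM, n=9.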

A short description of data set [3]: Effect on nonenergized Wistar rat liver mitochondrial membrane permeability assessed as increase in permeability to potassium ion at 20 uM. The class given is ADME, mitochondria, Mitochondria. The method, boiled down:
(§2)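 Passive swelling of nonenergized rat liver mitochondria (1.0 mg/mL protein) in iso-osmotic nitrate media, Tris-HNO3 pH 7.4, rotenone 0.33 μg/mL, 25 °C, stirred: KNO3 120 mM; Mg2+ and Ba2+ 80 mM; Ca2+ 40 mM with 120 mM sucrose. Absorbance decrease at 520 nm followed; swelling rates normalised to the K+ rate set as 1. Five recordings.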

A short description of data set [4]: Effect on nonenergized Wistar rat liver mitochondrial membrane permeability assessed as increase in permeability to Mg2+ ion at 20 uM. The class given is ADME, mitochondria, Mitochondria. The method, boiled down: as §2
Data set [5] in a line: Drug binding to Wistar rat liver mitochondrial membrane assessed as [14C] labeled megosin after 5 mins. The class given is ADME, tissue-based. Conditions: in vitro. Put shortly: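 Mitochondria (10 mg protein/mL) incubated with 14C-labeled compound (10 nmol/mg protein, 9.45 mCi/mmol) plus 50-fold unlabeled (500 nmol/mg) at 22 °C with stirring; vacuum filtration through nitrocellulose, two water rinses, filters dried 24 h and counted by liquid scintillation; bound label expressed as cpm and % of total radioactivity. Mean ± SEM, n=12.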

A short description of data set [6]: Effect on nonenergized Wistar rat liver mitochondrial membrane permeability assessed as increase in permeability to Ba2+ ion at 20 uM. It is filed as ADME, mitochondria, Mitochondria. Put shortly:
as §2

A short description of data set [7]: Toxicity in human erythrocytes assessed as reduction of membrane fluidity at 0.4 uM by fluorescent anisotropy relative to untreated control. The class given is cell-based. Conditions: erythrocyte. Put shortly: as §1
Data set [8] can be described thus: Decrease in Wistar rat liver mitochondrial membrane fluidity assessed as rotational correlation times of spin probe at 0.15 uM by ESR. The class given is ADME, mitochondria, Mitochondria. Put shortly: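 ESR of rat liver mitochondria (1 mg/mL protein) in 145 mM KCl, 10 mM Tris-HCl pH 7.4 with nitroxide spin probe added in ethanol to 10^-6 M final; 2 min incubation with compound (range 0.025-0.3 μM) before spectra; rotational correlation time τc derived. Mean ± SEM, n=9, three independent experiments.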

Data set [9] can be described thus: Effect on nonenergized Wistar rat liver mitochondrial membrane permeability assessed as increase in permeability to Ca2+ ion at 20 uM. The class given is ADME, mitochondria, Mitochondria. The method, boiled down: as §2

As for `Cc1cc2c(c(O)c1-c1c(C)cc3c(c1O)/C(=C/NCCS(=O)(=O)[O-])C(=O)C(O)=C3C(C)C)/C(=C/NCCS(=O)(=O)[O-])C(=O)C(O)=C2C(C)C.[Na+].[Na+]` [MEGOSIN], the Activity result in [1] is “Dose-dependent effect”; in data set [3], “Active”; in [4] it was “Active”; in data set [6], “Active”; in [8], 32.1 ×10⁻¹⁰ s; in [9] it was “Active”. For the same compound, the hemolysis at 50 µM in data set [2] turned out to be 68%. In addition, the Drug uptake in [5] is reported as 88.2%. Moreover, the “fold change (FC)” value in data set [7] amounted to 1.83.

Source of the values: ChEMBL document CHEMBL1137792, “The immobilization of gossypol derivative on N-polyvinylpyrrolidone increases its water solubility and modifies membrane-active properties” (J Med Chem, 2009).
